Source: paper PMC3445775 (Hepatology (Baltimore, Md.), 2012)
Entries after “also recorded” stand apart in the source; their conditions may differ.

Key:
FATP5 and FATP2 = assay: Inhibition reversibility assay; format: cell-based, human; settings: 30 min treatment followed by brief washes with PBS
human FATP5 = molecular target: T1, human FATP5 (Homo sapiens, UniProt Q9Y2P5); format: cell-based; settings: for inhibition of FATP5-mediated LCFA uptake: result in words
T1 sequence (Q9Y2P5 1-690): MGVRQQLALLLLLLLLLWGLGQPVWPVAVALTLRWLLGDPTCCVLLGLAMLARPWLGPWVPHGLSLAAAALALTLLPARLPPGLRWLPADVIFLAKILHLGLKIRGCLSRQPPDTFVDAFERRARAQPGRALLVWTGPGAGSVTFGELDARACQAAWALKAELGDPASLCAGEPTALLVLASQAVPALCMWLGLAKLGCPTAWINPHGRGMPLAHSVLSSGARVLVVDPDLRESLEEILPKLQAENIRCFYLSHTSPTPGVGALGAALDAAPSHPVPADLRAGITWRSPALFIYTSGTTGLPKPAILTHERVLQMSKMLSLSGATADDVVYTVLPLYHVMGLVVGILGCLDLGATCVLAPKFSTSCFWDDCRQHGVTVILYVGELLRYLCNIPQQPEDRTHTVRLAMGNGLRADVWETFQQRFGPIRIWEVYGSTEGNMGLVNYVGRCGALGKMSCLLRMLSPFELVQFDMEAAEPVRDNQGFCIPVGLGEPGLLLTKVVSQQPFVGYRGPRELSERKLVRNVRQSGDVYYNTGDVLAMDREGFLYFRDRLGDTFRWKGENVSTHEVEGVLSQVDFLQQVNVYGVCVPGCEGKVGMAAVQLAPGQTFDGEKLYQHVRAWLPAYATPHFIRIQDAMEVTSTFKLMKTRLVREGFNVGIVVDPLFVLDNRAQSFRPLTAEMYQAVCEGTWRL
Summary of the method: (§1)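 HEK-293 cells stably expressing human FATP4, FATP2 or FATP5 were maintained in DMEM/10% FBS with 1 mg/ml G418. Cells were plated at 30,000–50,000/well overnight to 50–70% confluency. They were preincubated 30 min (5% CO2) with test compound, diluted from DMSO stock into HBSS with 20 mM HEPES, 4.5 g/L glucose and 0.1% fatty-acid-free BSA. Compound in quencher mix containing 2 μM C1-BODIPY-C12 was then added. Fluorescence (ex 488/em 515 nm, bottom read) was recorded every 2 min for 2 h, and uptake velocities were derived by linear regression.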

human FATP2 = human FATP2 (Homo sapiens, UniProt O14975); format: cell-based; settings: for inhibition of FATP2-mediated LCFA uptake: result in words
Summary of the method: as §1

293 cells = assay: XTT toxicity assay, stable 293 cell lines; format: cell-based, human; settings: 48 hours
Summary of the method: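 Stable 293 cells in DMEM/FBS were incubated overnight in 5% CO2. The indicated test compound or DMSO control was added, and after a further 48 h viability was measured with an XTT kit per the manufacturer's instructions.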

hepatic LCFA uptake = assay: Non-radioactive in vivo hepatic LCFA uptake assay; set-up: species or system mouse; settings: WT mice, acute injection
hsFATP4 = hsFATP4 (Homo sapiens, UniProt Q6P1M0); assay: Quencher-based LCFA uptake assay, FATP4 expressing 293 cells; format: cell-based; settings: result in words
Sequence of hsFATP4 (Q6P1M0 whole entry): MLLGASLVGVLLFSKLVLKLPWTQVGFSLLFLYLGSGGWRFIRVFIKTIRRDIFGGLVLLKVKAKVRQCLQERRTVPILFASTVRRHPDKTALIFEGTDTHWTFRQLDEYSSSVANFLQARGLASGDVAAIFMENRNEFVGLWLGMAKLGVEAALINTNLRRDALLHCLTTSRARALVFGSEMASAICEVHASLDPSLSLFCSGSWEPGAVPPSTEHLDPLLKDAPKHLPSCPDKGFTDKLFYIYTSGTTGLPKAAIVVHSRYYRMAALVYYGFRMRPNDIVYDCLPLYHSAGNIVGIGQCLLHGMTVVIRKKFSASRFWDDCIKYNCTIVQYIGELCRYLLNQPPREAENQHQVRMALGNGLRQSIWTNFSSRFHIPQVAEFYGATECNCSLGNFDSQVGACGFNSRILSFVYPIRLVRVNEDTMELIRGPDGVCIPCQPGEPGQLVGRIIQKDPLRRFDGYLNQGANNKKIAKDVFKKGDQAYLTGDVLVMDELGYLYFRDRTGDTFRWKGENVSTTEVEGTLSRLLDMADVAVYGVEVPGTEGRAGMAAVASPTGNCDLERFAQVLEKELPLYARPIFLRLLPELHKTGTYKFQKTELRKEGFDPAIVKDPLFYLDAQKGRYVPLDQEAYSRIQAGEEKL
Summary of the method: as §1

[1] = test system: hepatic triglyceride accumulation; assay: Chronic bile acid injection during high-fat diet; format: in vivo, mouse; settings: 3.2 mg/kg s.c. daily, 47 days
Summary of the method: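 Individually housed mice on a high-fat diet (60% calories from fat) received daily s.c. injections of test compound, 3.2 mg/kg in 20 μl DMSO, above the right hip for 47 days. Controls received DMSO vehicle. Mice were fasted 4 h and euthanised with CO2, and injection sites were checked for precipitate. Liver lysates were assayed for protein (BCA) and TAG.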

hepatic TAG content = assay: 7 week bile acid supplemented high-fat diet feeding; format: in vivo, mouse
[2] = test system: primary mouse hepatocytes from C57Bl/6 animals; assay: Quencher based LCFA uptake assay, wild-type mouse primary hepatocytes; format: cell-based
[3] = test system: primary human hepatocytes; assay: FACS-based LCFA uptake assay, primary human hepatocytes; format: cell-based; settings: 10 or 100 μM, viable cells
Summary of the method: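 Suspended primary human hepatocytes were pretreated with test compound at 10 or 100 μM in DMEM (37°C, 5% CO2, 30 min). C1-BODIPY-C12 bound to 0.1% BSA was then added to a final 2 μM for 30 min at 37°C. Uptake was stopped on ice, and cells were centrifuged at 4°C and resuspended in cold PBS. Propidium iodide was added, and mean BODIPY fluorescence of 5000 viable PI-negative cells was taken from histogram plots.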

[4] = 0.5mg/g in high fat food, 7 weeks

SMILES | Reversible Inhibition (FATP5 and FATP2) | IC50 (human FATP5) | inhibition of FATP5-mediated LCFA uptake (human FATP5) | IC50 (human FATP2) | inhibition of FATP2-mediated LCFA uptake (human FATP2) | other results
C[C@H](CCC(=O)O)[C@H]1CC[C@H]2[C@@H]3[C@H](O)C[C@@H]4C[C@H](O)CC[C@]4(C)[C@H]3C[C@H](O)[C@]12C [CA, cholic acid] | complete reversibility and Yes | 31 µM | specifically inhibited FATP5-mediated LCFA uptake | – | – | –
COc1cc(/C=C2/SC(=S)N(c3cccc(Cl)c3)C2=O)cc(Br)c1O [CB-2, (5E)-5-[(3-bromo-4-hydroxy-5-methoxyphenyl)methylene]-3-(3-chlorophenyl)-2-thioxothiazolidin-4-one, reference compound] | Yes | – | – | 8 µM | – | –
O=c1cc(-c2ccc([N+](=O)[O-])cc2)nc2c(-c3ccc(Cl)cc3)c(Cc3ccccc3)[nH]n12 [CB-5, 2-benzyl-3-(4-chlorophenyl)-5-(4-nitrophenyl)-1H-pyrazolo[5,1-b]pyrimidin-7-one, reference compound] | No (tox) | 7 µM | – | 18 µM | – | toxicity (XTT assay) (293 cells): marked cytotoxicity
Oc1c(C2=NCCNC(C(F)(F)F)=C2)ccc2ccccc12 [CB-6, 2-[7-(trifluoromethyl)-2,3-dihydro-1H-1,4-diazepin-5-yl]naphthalen-1-ol, reference compound] | irreversible and No | 38 µM | – | 12 µM | – | –
C[C@H](CCC(=O)O)[C@H]1CC[C@H]2[C@@H]3[C@H](O)C[C@@H]4C[C@H](O)CC[C@]4(C)[C@H]3CC[C@]12C [CDCA, chenodeoxycholic acid] | complete reversibility and Yes | 10 µM | specifically inhibited FATP5-mediated LCFA uptake | – | – | –
C[C@H](CCC(=O)O)[C@H]1CC[C@H]2[C@@H]3CC[C@@H]4C[C@H](O)CC[C@]4(C)[C@H]3CC[C@]12C [LCA, lithocholic acid] | – | – | no inhibition | – | no inhibition | effect on in vivo hepatic LCFA uptake (hepatic LCFA uptake): had no effect; inhibition of FATP4 LCFA uptake (hsFATP4): neither DCA, UDCA, nor LCA inhibited; also recorded: No inhibition; body weight [1]: nor did it affect food consumption or body weight; food consumption [1]: nor did it affect food consumption or body weight; respiration [1]: neither triggered an increase in respiration; body weight (hepatic TAG content; [4]): Neither DCA nor LCA feeding resulted in changes; caloric output over a 36h period (hepatic TAG content; [4]): Neither DCA nor LCA feeding resulted in changes; food intake (hepatic TAG content; [4]): Neither DCA nor LCA feeding resulted in changes; respiratory rate (hepatic TAG content; [4]): Neither DCA nor LCA feeding resulted in changes; effect on liver TAG content (hepatic TAG content; result in words, LCA in high-fat diet model): had no effect; inhibition of LCFA uptake by primary mouse hepatocytes [2]: no inhibition
C[C@H](CCC(=O)NCCS(=O)(=O)O)[C@H]1CC[C@H]2[C@@H]3CC[C@@H]4C[C@H](O)CC[C@]4(C)[C@H]3C[C@H](O)[C@]12C [TDCA, taurodeoxycholic acid] | – | – | inhibited neither FATP2 nor FATP5 | – | inhibited neither FATP2 nor FATP5 | –
CC(CCC[C@@H](C)[C@H]1CC[C@H]2[C@@H]3[C@H](O)C[C@@H]4C[C@H](O)CC[C@]4(C)[C@H]3C[C@H](O)[C@]12C)C(=O)O (stereo partly drawn) [THCA, 3a,7a,12a-Trihydroxy-5β-cholestanoic acid] | – | – | weak inhibition | – | no inhibition | –
C[C@H](CCC(=O)NCCS(=O)(=O)O)[C@H]1CC[C@H]2[C@@H]3[C@@H](O)C[C@@H]4C[C@H](O)CC[C@]4(C)[C@H]3CC[C@]12C [TUDCA, tauroursodeoxycholic acid] | – | – | did not inhibit | – | did not inhibit | inhibition of LCFA uptake by primary human hepatocytes [3]: but not TUDCA
C[C@H](CCC(=O)O)[C@H]1CC[C@H]2[C@@H]3[C@H](O)[C@@H](O)[C@@H]4C[C@H](O)CC[C@]4(C)[C@H]3CC[C@]12C [alpha-muricholic acid] | – | – | no effect on LCFA uptake | – | – | –
